# Source: ChEMBL document CHEMBL1144718, “Novel 3-aroylpyrazolo[5,1-c][1,2,4]benzotriazine 5-oxides 8-substituted, ligands at GABAA/benzodiazepine receptor complex: synthesis, pharmacological and molecular modeling studies” (Bioorg Med Chem, 2008)
# Activity calls are given as the source filed them. The calls are words filed in the database; no cut-off is given here.
# Assays:
# [1] = Displacement of [3H]flumazenil from GABAA/BzR complex in bovine cerebral cortex membrane; format: cell membranes, Bos taurus
# Summary of the method: (§1)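 Bovine cerebral cortex membranes in 50 mM Tris-citrate pH 7.4 incubated with [3H]Ro15-1788 (1–2 nM) for 1 h at 4 °C to equilibrium; nonspecific binding with 10^-5 M diazepam; DMSO ≤1%. Ki from ≥6 concentrations (10^-9–10^-5 M) by curve fitting and Cheng–Prusoff; percent inhibition at 10 µM; five determinations, triplicate.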
# Mus musculus [2] = assay: Effect on motor coordination in CD1 Albino mouse assessed as number of falls in 30 secs at 3 mg/kg, po after 30 mins by rotarod test; format: functional
# Summary of the method: (§2)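 Rota-rod at 16 rpm in male CD-1 mice after po dosing in 1% CMC; number of falls in 30 s counted at 15, 30, 45 and 60 min post-administration.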
# Mus musculus [3] = assay: Effect on motor coordination in CD1 Albino mouse assessed as number of falls in 30 secs at 10 mg/kg, po after 30 mins by rotarod test relative to control; format: functional; summary of the method: as §2
# Mus musculus [4] = assay: Effect on motor coordination in CD1 Albino mouse assessed as number of falls in 30 secs at 30 mg/kg, po after 30 mins by rotarod test relative to control; format: functional; summary of the method: as §2
# Mus musculus [5] = assay: Anticonvulsant activity against pentylenetetrazole-induced seizure in CD1 Albino mouse assessed as shock latency at 3 mg/kg, po after 30 mins; format: functional
# Summary of the method: (§3)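 Male CD-1 mice (22–24 g), compound suspended in 1% CMC (sonicated) given po in 10 ml/kg; 30 min later PTZ 90 mg/kg sc (in saline). Latency (s) to shock and to convulsions recorded; clonic generalized convulsions counted over 30 min.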
# Mus musculus [6] = assay: Anticonvulsant activity against pentylenetetrazole-induced seizure in CD1 Albino mouse assessed as shock latency at 10 mg/kg, po after 30 mins; format: functional; summary of the method: as §3
# Mus musculus [7] = assay: Anticonvulsant activity against pentylenetetrazole-induced seizure in CD1 Albino mouse assessed as shock latency at 30 mg/kg, po after 30 mins; format: functional; summary of the method: as §3
# Mus musculus [8] = assay: Sedative activity in CD1 albino mouse assessed as reduction of spontaneous motility at 3 mg/kg, po after 30 mins by hole-board test; format: functional, organism-based; parameters: dose 3 mg/kg
# Summary of the method: (§4)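 Hole-board: male CD-1 mice given compound po (1% CMC) and placed individually on the board 30 min later, free to explore panel and holes for 5 min; spontaneous motility and exploration (panel and hole movements) scored.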
# Mus musculus [9] = assay: Sedative activity in CD1 albino mouse assessed as reduction of spontaneous motility at 10 mg/kg, po after 30 mins by hole-board test; format: functional, organism-based; parameters: dose 10 mg/kg; summary of the method: as §4
# Mus musculus [10] = assay: Sedative activity in CD1 albino mouse assessed as reduction of spontaneous motility at 30 mg/kg, po after 30 mins by hole-board test; format: functional, organism-based; parameters: dose 30 mg/kg; summary of the method: as §4
# Mus musculus [11] = assay: Sedative activity in CD1 albino mouse assessed as reduction of explorative activity at 3 mg/kg, po after 30 mins by hole-board test; format: functional, organism-based; parameters: dose 3 mg/kg; summary of the method: as §4
# Mus musculus [12] = assay: Sedative activity in CD1 albino mouse assessed as reduction of explorative activity at 10 mg/kg, po after 30 mins by hole-board test; format: functional, organism-based; parameters: dose 10 mg/kg; summary of the method: as §4
# Mus musculus [13] = assay: Sedative activity in CD1 albino mouse assessed as reduction of explorative activity at 30 mg/kg, po after 30 mins by hole-board test; format: functional, organism-based; parameters: dose 30 mg/kg; summary of the method: as §4
# Mus musculus [14] = assay: Anxiolytic effect in CD1 albino mouse at 10 mg/kg, po after 30 mins by light-dark box test; format: functional, organism-based; parameters: dose 10 mg/kg
# Summary of the method: (§5)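 Male CD-1 mice (22–24 g); test agent po in 1% CMC, 30 min before a light/dark box session; time (s) spent in the illuminated compartment measured. Means ± SEM of 14–21 mice.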
# Mus musculus [15] = assay: Anxiolytic effect in CD1 albino mouse at 3 mg/kg, po after 30 mins by light-dark box test; format: functional, organism-based; parameters: dose 3 mg/kg; summary of the method: as §5
# Mus musculus [16] = species on record: Mus musculus; assay: Reversal of anxiolytic effect in CD1 albino mouse by light-dark box test in presence of flumazenil; format: functional, organism-based
# Summary of the method: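 Light/dark box in male CD-1 mice: compound po (1% CMC) 30 min before test, with flumazenil given ip at […] in saline; time (s) in illuminated compartment recorded. Means ± SEM of 14–21 mice.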
# Mus musculus [17] = assay: Increase in learning and memory performance in CD1 albino mouse at 3 mg/kg, po after 24 hrs by passive avoidance test; format: functional, organism-based; parameters: dose 3 mg/kg
# Summary of the method: (§6)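 Passive avoidance in male CD-1 mice treated po 30 min before training; retention tested 24 h later. Latency to enter the dark compartment measured, maximum 60 s (training) and 180 s (retention). Means ± SEM of 15–18 mice.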
# Mus musculus [18] = assay: Increase in learning and memory performance in CD1 albino mouse at 10 mg/kg, po after 24 hrs by passive avoidance test; format: functional, organism-based; parameters: dose 10 mg/kg; summary of the method: as §6
# Mus musculus [19] = assay: Effect on ethanol-induced sleeping time in CD1 Albino mouse assessed as increase in duration of loss of righting reflex at 3 mg/kg, po after 30 mins; format: functional, organism-based; parameters: dose 3 mg/kg
# Summary of the method: (§7)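 Male CD-1 mice dosed po (1% CMC suspension); ethanol 4 g/kg ip given 30 min after the compound. Sleep time taken as duration of loss of righting reflex, end-point 150 min.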
# Mus musculus [20] = assay: Effect on ethanol-induced sleeping time in CD1 Albino mouse assessed as increase in duration of loss of righting reflex at 10 mg/kg, po after 30 mins; format: functional, organism-based; parameters: dose 10 mg/kg; summary of the method: as §7
# Mus musculus [21] = assay: Effect on ethanol-induced sleeping time in CD1 Albino mouse assessed as increase in duration of loss of righting reflex at 30 mg/kg, po after 30 mins; format: functional, organism-based; parameters: dose 30 mg/kg; summary of the method: as §7
# Mus musculus [22] = assay: Anticonvulsant activity against pentylenetetrazole-induced seizure in CD1 Albino mouse assessed as convulsant latency at 3 mg/kg, po after 30 mins; format: functional; summary of the method: as §3
# Mus musculus [23] = assay: Anticonvulsant activity against pentylenetetrazole-induced seizure in CD1 Albino mouse assessed as convulsant latency at 10 mg/kg, po after 30 mins; format: functional; summary of the method: as §3
# Mus musculus [24] = assay: Anticonvulsant activity against pentylenetetrazole-induced seizure in CD1 Albino mouse assessed as convulsant latency at 30 mg/kg, po after 30 mins; format: functional; summary of the method: as §3
# Mus musculus [25] = assay: Anticonvulsant activity against pentylenetetrazole-induced seizure in CD1 Albino mouse assessed as shock latency at 1 mg/kg, ip after 20 mins; format: functional, organism-based; parameters: dose 1 mg/kg
# Summary of the method: (§8)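 In male CD-1 mice (22–24 g), drug in saline was given ip at 10 ml/kg; the test ran 20 min later. PTZ 90 mg/kg sc was the convulsant. Latency (s) to shock and to convulsions was scored, and clonic generalized convulsions were counted over 30 min. Significance was set at P < 0.05 versus controls.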
# Mus musculus [26] = assay: Sedative activity in CD1 albino mouse assessed as reduction of spontaneous motility at 3 mg/kg, ip after 20 mins by hole-board test; format: functional, organism-based; parameters: dose 3 mg/kg
# Summary of the method: (§9)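 Hole-board test in male CD-1 mice (22–24 g) after an ip dose in saline (10 ml/kg). Each mouse explored the panel and holes alone for 5 min. Spontaneous motility was scored as panel movements and curiosity as exploration of the holes.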
# Mus musculus [27] = assay: Sedative activity in CD1 albino mouse assessed as reduction of curiosity at 3 mg/kg, ip after 20 mins by hole-board test; format: functional, organism-based; parameters: dose 3 mg/kg; summary of the method: as §9
# Mus musculus [28] = assay: Anticonvulsant activity against pentylenetetrazole-induced seizure in CD1 Albino mouse assessed as convulsant latency at 1 mg/kg, ip after 20 mins; format: functional, organism-based; parameters: dose 1 mg/kg; summary of the method: as §8
# Mus musculus [29] = assay: Amnesic activity in CD1 albino mouse at 1 mg/kg, ip; format: functional, organism-based; parameters: dose 1 mg/kg
# Summary of the method: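 Male CD-1 mice (22–24 g) given drug ip in 0.9% saline at 10 ml/kg. Passive-avoidance training followed treatment, and retention was tested 24 h later. Read-out was latency to enter the dark compartment in both sessions, capped at 60 s (training) and 180 s (retention). Means ± SEM of 15–18 mice.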
# Bos taurus = species on record: Bos taurus; assay: Displacement of [3H]flumazenil from GABAA/BzR complex in bovine cerebral cortex membrane at 10 uM; format: cell membranes; summary of the method: as §1
smiles,measurement,setting,value
O=C(c1ccc[nH]1)c1cnn2c1n[n+]([O-])c1ccc(Oc3ccccc3)cc12,Ki,[1],276 nM
O=C(c1ccc[nH]1)c1cnn2c1n[n+]([O-])c1ccc(Cl)cc12,Ki,[1],4 nM
same,Activity,Mus musculus [2],0.6 count
same,Activity,Mus musculus [3],1.2 count
same,Activity,Mus musculus [4],0.8 count
same,Activity,Mus musculus [5],297.5 s
same,Activity,Mus musculus [6],264.7 s
same,Activity,Mus musculus [7],329.6 s
same,Activity,Mus musculus [8],inactive
same,Activity,Mus musculus [9],inactive
same,Activity,Mus musculus [10],Active
same,Activity,Mus musculus [11],inactive
same,Activity,Mus musculus [12],inactive
same,Activity,Mus musculus [13],Active
same,Activity,Mus musculus [14],Active
same,Activity,Mus musculus [15],inactive
same,Activity,Mus musculus [16],inactive
same,Activity,Mus musculus [17],Active
same,Activity,Mus musculus [18],Active
same,Activity,Mus musculus [19],Active
same,Activity,Mus musculus [20],Active
same,Activity,Mus musculus [21],Active
same,Activity,Mus musculus [22],498.8 s
same,Activity,Mus musculus [23],647.8 s
same,Activity,Mus musculus [24],535.2 s
O=C(c1ccco1)c1cnn2c1n[n+]([O-])c1ccc(Oc3ccccc3)cc12,Ki,[1],7 nM
Cn1cccc1C(=O)c1cnn2c1n[n+]([O-])c1ccc(Oc3ccccc3)cc12,Ki,[1],1300 nM
O=C(c1cccs1)c1cnn2c1n[n+]([O-])c1ccc(Cl)cc12,Ki,[1],62 nM
CN1C(=O)CN=C(c2ccccc2)c2cc(Cl)ccc21 [DIAZEPAM],Ki,[1],10 nM
same,Activity,Mus musculus [25],inactive
same,Activity,Mus musculus [26],Active
same,Activity,Mus musculus [27],Active
same,Activity,Mus musculus [28],inactive
same,Activity,Mus musculus [29],Active
CCOc1ccc2c(c1)n1ncc(C(=O)c3ccc(OC)cc3)c1n[n+]2[O-],Ki,[1],919 nM
O=C(c1cccs1)c1cnn2c1n[n+]([O-])c1ccc(OCc3ccccc3)cc12,Ki,[1],2.7 nM
O=C(c1ccc2c(c1)OCO2)c1cnn2c1n[n+]([O-])c1ccc(Cl)cc12,Ki,[1],2900 nM
CCOc1ccc2c(c1)n1ncc(C(=O)c3ccc[nH]3)c1n[n+]2[O-],Ki,[1],1840 nM
Cn1ccc(C(=O)c2cnn3c2n[n+]([O-])c2ccc(Cl)cc23)c1,Ki,[1],380 nM
CCOc1ccc2c(c1)n1ncc(C(=O)c3cccn3C)c1n[n+]2[O-],Ki,[1],819 nM
O=Cc1cnn2c1n[n+]([O-])c1ccc(Cl)cc12,inhibition,Bos taurus,64%
O=C(c1ccc[nH]1)c1cnn2c1nnc1ccc(Cl)cc12,Ki,[1],1940 nM
O=C(c1ccsc1)c1cnn2c1n[n+]([O-])c1ccc(Cl)cc12,Ki,[1],121 nM
